For test [1], the target named is T1, αMI-domain (Homo sapiens, UniProt P11215). The test is classed as binding.
The subject of test [2] is U937 monocytic cells. As to the kind of experiment: Chemotaxis of U937 cells towards an agarose drop on coverslips. The test is classed as cell-based, human. The following applies: agarose gel with 15 μg/mL LL-37; 2 h at 37 °C. The method in brief:
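U937 cells on 22 × 22 mm coverslips. A 10 μL drop of 1% agarose in HBSS, with LL-37 at 15 μg/mL final, sits ~1.5 mm from one corner; a control agarose drop sits in the opposite corner; both polymerise 5 min. Coverslips are submerged in RPMI 1640/10% FBS. 5 × 10^4 cells are loaded centrally, then 2 h at 37 °C, 5% CO2. Migration photographed at 2 mm intervals (20× objective); blocking variant uses anti-αM mAb 44a.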

Test [3] has as its system macrophages isolated from αMβ2-deficient mice. As to the kind of experiment: Transwell migration of thioglycolate-elicited peritoneal macrophages. The test is classed as cell-based. The following applies: 90 min, LL-37 1 μg/mL, fMLP 100 nM. In short, it runs like this:
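Thioglycolate-elicited peritoneal monocyte/macrophages from wild-type and αMβ2-deficient mice, purified by anti-F4/80-PE selection. Placed in Transwell inserts with chemoattractant below: LL-37 1 μg/mL or fMLP 100 nM. Allowed to migrate 90 min.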

The test system of test [4] is αMβ2 on neutrophils. The experiment in a line: Flow cytometry of the activation-dependent CBRM1/5 epitope on neutrophils. In kind it is cell-based, human. In short, it runs like this: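 Human blood neutrophils, isolated sterilely, at 10^6 per 0.1 mL in HBSS/0.1% BSA. Exposed 5 min at 22 °C to LL-37 (0.5–10 μg/mL) or fMLP (200 nM). Then Alexa 488-conjugated activation-dependent mAb CBRM1/5, 30 min on ice. Epitope-positive cells counted by flow cytometry. Some samples pretreated with NIF (1 μg/mL) before LL-37 at 4 or 10 μg/mL.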
In general terms: In flow cytometry, cells or beads pass a laser one at a time.

Test [5] relates to αMβ2-expressing HEK293 cells. The experiment in a line: Transwell migration of αMβ2-expressing HEK293 cells. The test is classed as cell-based. The following applies: concentration-dependent, 16 h at 37 °C. The method in brief: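 Transwell, 5 μm pores: 3 × 10^5 αMβ2-HEK293 cells in the upper chamber, LL-37 (0.1–2 μg/mL) below, 16 h at 37 °C. Cells on the filter underside are fixed with paraformaldehyde, hematoxylin-stained and counted (mean cells/view ± standard error, ≥3 experiments). Blocking: 15 min pretreatment with 20 μg/mL anti-αM 44a, anti-β2 IB4 or non-inhibitory OKM1, LL-37 at 0.5 μg/mL. Medium-alone control.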

The target of test [6] is T1, αMI-domain. The following applies: covalently coupled to the cellulose membrane; cited from earlier work.

No end group written: not given here.

T1 sequence (P11215 139-331): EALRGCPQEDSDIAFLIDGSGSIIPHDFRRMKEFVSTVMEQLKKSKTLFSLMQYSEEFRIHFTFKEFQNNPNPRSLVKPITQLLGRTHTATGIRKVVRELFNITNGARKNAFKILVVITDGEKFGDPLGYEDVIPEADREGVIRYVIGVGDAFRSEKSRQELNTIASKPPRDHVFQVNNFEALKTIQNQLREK

What is called IC50 is the concentration at which inhibition is half-maximal. As to `CC(C)C[C@H](NC(=O)[C@H](CC(C)C)NC(=O)[C@H](CCCNC(=N)N)NC(=O)[C@@H](N)CC(N)=O)C(=O)N[C@@H](CC(C)C)C(=O)N[C@H](C(=O)NCC(=O)O)[C@@H](C)O` [NRLLLTG], it took 110 ± 16 µM to reach half-maximal inhibition in test [1] (IC50).

In test [1], ARLPIWF [ARLPIWF] displayed an IC50 of 17 ± 3 µM.

In test [1], GRLPMPW [GRLPMPW] returned an IC50 of 36 ± 7 µM.

As for “LLGDFFRKSKEKIGKEFKRIVQRIKDFLRNLVPRTES [LL-37]”, in test [2], the “chemotactic response of U937 cells” value is listed as “induced a chemotactic response”. Further, the “migration of macrophages from αMβ2-deficient mice” value in test [3] was “did not induce migration”. Also, the “number of cells expressing the activation epitope compared with fMLP” value in test [4] (10 μg/mL LL-37 versus fMLP 200 nM) was “slightly higher”. The “expression of the CBRM1/5 activation epitope on neutrophils” value in test [4] (LL-37 0.5–10 μg/mL, 5 min at 22 °C, mAb CBRM1/5-Alexa 488, FACS) is given as “induced expression of the CBRM1/5 epitope in a concentration-dependent manner”. Also, in test [5], the “LL-37 concentrations at which migration occurred” value was 0.1 to 2 µg/mL.

For the compound LQLRFPRFV [LQLRFPRFV], 10.5 ± 1.6 µM corresponded to half-maximal inhibition in test [1] (IC50).

Turning to QVLRIRKRA [QVLRIRKRA], in test [1], 8.4 ± 0.5 µM corresponded to half-maximal inhibition (IC50).

Turning to RKLRSLWRR [RKLRSLWRR], inhibition in test [1] was half-maximal at 2.5 ± 0.2 µM (IC50).

Regarding SSVKKYRPKYCGS [CCN1-H2], the “αMI-domain binding of the cellulose-coupled peptide” value in test [6] is “bound the αMI-domain”.

SVNKYRGTAGNA [SVNKYRGTAGNA] showed an IC50 in test [1] of 93 ± 11 µM.

In turn, TMKIIPFNRLTIG [P2-C] returned a 50% inhibitory concentration (IC50) in test [1] of 30 ± 2.5 µM.

Regarding YSMKKTTMKIIPFNRLTIG [P2], the “αMI-domain binding of the cellulose-coupled peptide” value in test [6] is listed as “bound the αMI-domain”.

Take fMLP: the “migration of macrophages from αMβ2-deficient mice” value in test [3] is reported as “migrated”.

(Values after publication PMC4532391 (Biochemistry, 2015).)
